Calls of active or inactive are those of the source. The rule behind the calls is not given here.
Legend:
[1] = AUC (0 to t) in Balb/C mouse at 2 mg/kg, iv by LC-MS/MS analysis; assay type: ADME, organism-based; parameters: dose 2 mg/kg; conditions: in vivo
Outline: (§1)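 Healthy Balb/c mice dosed i.v. or orally. Parameters come from non-compartmental analysis of compound concentration over time. […] Clearance is blood clearance (CL_b).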

[2] = test system: Plasmodium falciparum; assay: Antimalarial activity against asexual ring stage of Plasmodium falciparum NF54 measured after 24 hrs by [3H]hypoxanthine incorporation assay; assay type: functional, organism-based
Outline: (§2)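 Tested on a synchronized asexual blood-stage culture of P. falciparum, with IC50 determined separately for the ring and the schizont stage.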

[3] = Dose normalized Cmax in Balb/c mouse at 20 mg/kg, po by LC-MS/MS analysis; assay type: ADME, organism-based; conditions: in vivo; outline: as §1
[4] = AUC (0 to 24 hrs) in Plasmodium falciparum 3D70087/N9 infected NSG mouse at 15 mg/kg, po by LC-MS/MS analysis; assay type: ADME, organism-based; parameters: time < 24 hr, route oral, dose 15 mg/kg; conditions: in vivo
Outline: (§3)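 Oral (PO) dosing of NSG (NODscidIL2Rγnull) mice infected with P. falciparum. Cmax and AUC0–24 are taken from the infected-mouse PK analysis and are also expressed divided by dose.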

[5] = Cmax in Plasmodium falciparum 3D70087/N9 infected NSG mouse at 100 mg/kg, po by LC-MS/MS analysis; assay type: ADME, organism-based; parameters: route oral, dose 100 mg/kg; conditions: in vivo; outline: as §3
[6] = Terminal half life in Balb/C mouse at 20 mg/kg, po by LC-MS/MS analysis; assay type: ADME, organism-based; conditions: in vivo, read-out: beta t1/2 (converted)
Outline: (§4)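 Healthy Balb/c mice were given the compound i.v. or orally. Parameters come from non-compartmental analysis: AUC from 0 h to t_last, blood clearance, volume at steady state, terminal half-life, Tmax. Oral bioavailability F is derived from the i.v. and p.o. data.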

[7] = Cmax in Balb/C mouse at 20 mg/kg, po by LC-MS/MS analysis; assay type: ADME, organism-based; parameters: route oral, dose 20 mg/kg; conditions: in vivo; outline: as §1
[8] = Drug recovery in mouse urine by LC-MS/MS analysis; assay type: ADME, tissue-based; conditions: in vivo
[9] = test system: Plasmodium falciparum; assay: Antimalarial activity against Plasmodium falciparum 3D70087/N9 infected in NOD-SCID IL2Rgamma null mouse assessed as parasitemia at 100 mg/kg, po qd administered for 4 days measured on day 6 post-infection by microscopy based flow cytometry; assay type: functional, organism-based; conditions: time 4.0 day
[10] = Dose normalized AUC (0 to 24 hrs) in Balb/c mouse at 20 mg/kg, po by LC-MS/MS analysis; assay type: ADME, organism-based; conditions: in vivo; outline: as §1
[11] = Selectivity index, ratio of CC50 for cytotoxicity against CHO cells assessed as reduction in cell viability to IC50 for antiplasmodial activity against multidrug-sensitive Plasmodium falciparum NF54 assessed as reduction in parasite growth; assay type: toxicity, cell-based; conditions: hamster, read-out: Ratio CC50/IC50
[12] = Dose normalized AUC (0 to 24 hrs) in Plasmodium falciparum 3D70087/N9 infected NSG mouse at 15 mg/kg, po by LC-MS/MS analysis; assay type: ADME, organism-based; conditions: in vivo; outline: as §3
[13] = Terminal half life in Balb/C mouse at 2 mg/kg, iv by LC-MS/MS analysis; assay type: ADME, organism-based; conditions: in vivo, read-out: beta t1/2 (converted); outline: as §4
[14] = Dose normalized AUC (0 to 24 hrs) in Plasmodium falciparum 3D70087/N9 infected NSG mouse at 5 mg/kg, po by LC-MS/MS analysis; assay type: ADME, organism-based; conditions: in vivo; outline: as §3
[15] = test system: Plasmodium falciparum; assay: Antimalarial activity against asexual schizont stage of Plasmodium falciparum NF54 measured after 24 hrs by [3H]hypoxanthine incorporation assay; assay type: functional, organism-based; outline: as §2
[16] = test system: Plasmodium falciparum; assay: Antimalarial activity against asexual blood stage Plasmodium falciparum assessed as reduction in parasitemia by measuring lag time at 10 times IC50; assay type: functional
[17] = Tmax in Plasmodium falciparum 3D70087/N9 infected NSG mouse at 50 mg/kg, po by LC-MS/MS analysis; assay type: ADME, organism-based; conditions: in vivo
Outline: (§5)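 P. falciparum-infected NSG mice received escalating single oral doses of 1.5, 5, 15, 50 and 100 mg/kg.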

[18] = Ratio of unbound average drug concentration in Balb/c mouse at 20 mg/kg, po measured at 24 hrs to IC50 for antiplasmodial activity against multidrug-sensitive Plasmodium falciparum NF54 asexual blood stage assessed as reduction in parasite growth after 72 hrs by LDH assay; assay type: organism-based; conditions: in vivo
[19] = Cmax in Plasmodium falciparum 3D70087/N9 infected NSG mouse at 5 mg/kg, po by LC-MS/MS analysis; assay type: ADME, organism-based; parameters: route oral, dose 5 mg/kg; conditions: in vivo; outline: as §3
[20] = Lipophilicity, log D of compound at pH 6; assay type: physicochemical; conditions: buffer
[21] = Tmax in Plasmodium falciparum 3D70087/N9 infected NSG mouse po by LC-MS/MS analysis; conditions: in vivo
[22] = AUC (0 to 24 hrs) in Plasmodium falciparum 3D70087/N9 infected NSG mouse at 100 mg/kg, po by LC-MS/MS analysis; assay type: ADME, organism-based; parameters: time < 24 hr, route oral, dose 100 mg/kg; conditions: in vivo; outline: as §3
[23] = test system: Hemozoin; assay: Inhibition of beta-hematin formation assessed as reduction in hemozoin formation incubated for 5 hrs by NP40 detergent-mediated assay
Outline: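 Synthetic hemozoin (β-hematin) formation is driven by the detergent Nonidet P-40. Pyridine is then added to detect unreacted hematin. IC50 is derived from this read-out.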

[24] = test system: Plasmodium berghei; assay: Antiplasmodial activity against luciferase-expressing Plasmodium berghei sporozoites liver stage infected in human HepG2 cells expressing GFP-CD81 fusion protein incubated for 48 hrs by luciferase reporter gene based bioluminescence assay; assay type: functional, organism-based; conditions: HepG2, 48 h
Outline: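 Liver-stage activity was measured in vitro with rodent P. berghei sporozoites. Values are the mean of 3 technical replicates from the luciferase assay; individual values varied less than 2×.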

[25] = Tmax in Plasmodium falciparum 3D70087/N9 infected NSG mouse at 1.5 mg/kg, po by LC-MS/MS analysis; assay type: ADME, organism-based; conditions: in vivo; outline: as §5
[26] = test system: Plasmodium falciparum; assay: Antiplasmodial activity against multidrug-resistant asexual blood stage Plasmodium falciparum K1 strain assessed as reduction in parasite growth after 72 hrs by NBT reagent based LDH assay; assay type: functional, organism-based; conditions: K1, 72 h
Outline: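 Asexual blood-stage K1 (multidrug-resistant) parasites were read out by the parasite lactate dehydrogenase (pLDH) assay. […] Most individual values varied less than 2× (maximum 3×).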

[27] = Tmax in Plasmodium falciparum 3D70087/N9 infected NSG mouse at 100 mg/kg, po by LC-MS/MS analysis; assay type: ADME, organism-based; conditions: in vivo; outline: as §5
[28] = Drug metabolism in mouse blood assessed as oxidation and glucuronidation by LC-MS/MS analysis; assay type: ADME, tissue-based
[29] = test system: Plasmodium falciparum; assay: Antiplasmodial activity against early ring-stage synchronized Plasmodium falciparum assessed as decrease in hemozoin formation after 32 hrs by Giemsa-staining based haemocytometric counting method; assay type: functional, organism-based
[30] = Cmax in Balb/C mouse at 2 mg/kg, iv by LC-MS/MS analysis; assay type: ADME, organism-based; parameters: route intravenous, dose 2 mg/kg; conditions: in vivo; outline: as §1
[31] = Dose normalized AUC (0 to 24 hrs) in Plasmodium falciparum 3D70087/N9 infected NSG mouse at 200 mg/kg, po by LC-MS/MS analysis; assay type: ADME, organism-based; conditions: in vivo; outline: as §3
[32] = Lipophilicity, log D of compound at pH 7.4; assay type: physicochemical; conditions: buffer

CN1CCN(CC2CCN(c3nccc4[nH]c(-c5cc(F)cc(F)c5)nc34)CC2)CC1
AUCt [1]: 2.42 µM·h | IC50 [2]: 27 nM | Cmax/dose [3]: 0.08 µM·kg/mg | AUC [4]: 969 µM·min | Cmax [5]: 6680 nM | half-life [6]: 32.7 h | Cmax [7]: 1500 nM | Drug recovery [8]: Active | Activity [9]: Below limit of detection | AUC/dose [10]: 60 µM·kg·min/mg | selectivity ratio [11]: 1040 | AUC/dose [12]: 65 µM·kg·min/mg | half-life [13]: 23.1 h | AUC/dose [14]: 34 µM·kg·min/mg | IC50 [15]: 60 nM | Time [16]: 0 h | Tmax [17]: 12.5 h | Ratio [18]: 4.5 | Cmax [19]: 130 nM | logD [20]: 0.4 | Tmax [21]: 4 h | AUC [22]: 5142 µM·min | IC50 [23]: 24000 nM | IC50 [24]: 14000 nM | Tmax [25]: 1.5 h | IC50 [26]: 41 nM | Tmax [27]: 1 h | Drug metabolism [28]: Metabolite_Detected | Activity [29]: Active | Cmax [30]: 600 nM | AUC/dose [31]: 62 µM·kg·min/mg | logD [32]: 2.6

Reference: ChEMBL document CHEMBL4699593, “Identification of 2,4-Disubstituted Imidazopyridines as Hemozoin Formation Inhibitors with Fast-Killing Kinetics and In Vivo Efficacy in the Plasmodium falciparum NSG Mouse Model” (J Med Chem, 2020)
